Experiment [1] deals with T1, Tyrosine-protein phosphatase non-receptor type 2 (Homo sapiens, UniProt P17706).
T1 sequence (P17706 whole entry): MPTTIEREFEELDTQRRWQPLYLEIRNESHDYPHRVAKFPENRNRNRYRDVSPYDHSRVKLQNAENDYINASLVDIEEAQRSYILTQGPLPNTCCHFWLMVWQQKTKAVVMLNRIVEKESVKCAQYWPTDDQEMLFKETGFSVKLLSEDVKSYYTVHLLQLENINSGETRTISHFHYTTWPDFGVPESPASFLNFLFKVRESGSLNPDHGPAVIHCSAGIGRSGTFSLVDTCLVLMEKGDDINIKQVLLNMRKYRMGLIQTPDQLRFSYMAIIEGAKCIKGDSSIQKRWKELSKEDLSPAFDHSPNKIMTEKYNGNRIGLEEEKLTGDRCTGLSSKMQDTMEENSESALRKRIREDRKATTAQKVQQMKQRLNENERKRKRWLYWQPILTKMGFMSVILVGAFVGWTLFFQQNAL
Description: Inhibition of human PTPN2 expressed in Escherichia coli Rosetta 2 (DE3) using pNPP as substrate after 45 mins by spectrophotometric method.

In experiment [2] the target is T2, Tyrosine-protein phosphatase non-receptor type 5 (Homo sapiens, UniProt P54829).
T2 sequence (P54829 whole entry): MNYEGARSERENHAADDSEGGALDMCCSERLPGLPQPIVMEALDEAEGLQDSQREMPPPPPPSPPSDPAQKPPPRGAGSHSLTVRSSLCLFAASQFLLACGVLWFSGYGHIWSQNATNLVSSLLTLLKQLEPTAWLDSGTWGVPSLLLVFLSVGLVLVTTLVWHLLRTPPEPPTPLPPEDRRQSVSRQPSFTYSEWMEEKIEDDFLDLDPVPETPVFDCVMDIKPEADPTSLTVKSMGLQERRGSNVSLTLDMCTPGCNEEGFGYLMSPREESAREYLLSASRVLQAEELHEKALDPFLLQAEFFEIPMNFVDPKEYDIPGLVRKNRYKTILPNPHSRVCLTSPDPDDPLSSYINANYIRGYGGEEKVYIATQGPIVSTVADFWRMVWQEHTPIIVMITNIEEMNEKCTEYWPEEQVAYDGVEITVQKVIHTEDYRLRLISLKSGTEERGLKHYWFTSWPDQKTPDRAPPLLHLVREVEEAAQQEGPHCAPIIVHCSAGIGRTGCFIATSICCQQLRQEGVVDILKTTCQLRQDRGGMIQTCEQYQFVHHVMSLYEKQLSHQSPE
Description: Inhibition of human PTPN5 expressed in Escherichia coli Rosetta 2 (DE3) using pNPP as substrate after 45 mins by spectrophotometric method.

Experiment [3] has as its target T3, Phosphotyrosine protein phosphatase (Mycobacterium tuberculosis, UniProt A0A045ISB3).
T3 sequence (A0A045ISB3 whole entry): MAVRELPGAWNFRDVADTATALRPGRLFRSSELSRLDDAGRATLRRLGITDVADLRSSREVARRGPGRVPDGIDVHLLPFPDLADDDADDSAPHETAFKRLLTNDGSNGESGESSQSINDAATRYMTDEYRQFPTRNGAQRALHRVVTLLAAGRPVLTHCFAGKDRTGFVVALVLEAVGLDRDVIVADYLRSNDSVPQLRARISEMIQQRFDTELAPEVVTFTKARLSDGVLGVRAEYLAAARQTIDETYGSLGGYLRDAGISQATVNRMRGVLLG
The experiment in a line: Inhibition of Mycobacterium tuberculosis His-tagged PtpB expressed in Escherichia coli Rosetta 2 (DE3) using pNPP as substrate after 30 mins by spectrophotometric method.

The subject of experiment [4] is Mycobacterium tuberculosis. Description: Antitubercular activity against Mycobacterium tuberculosis H37Rv after 5 days at 200 uM relative to control. To be noted: 120 h. Type of experiment: functional. The gist of the method: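 M. tuberculosis grown in liquid culture with compound at a fixed 200 μM for 5 days. Growth inhibition expressed as percent of control.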

The target of experiment [5] is T4, Tyrosine-protein phosphatase non-receptor type 1 (Homo sapiens, UniProt P18031).
T4 sequence (P18031 whole entry): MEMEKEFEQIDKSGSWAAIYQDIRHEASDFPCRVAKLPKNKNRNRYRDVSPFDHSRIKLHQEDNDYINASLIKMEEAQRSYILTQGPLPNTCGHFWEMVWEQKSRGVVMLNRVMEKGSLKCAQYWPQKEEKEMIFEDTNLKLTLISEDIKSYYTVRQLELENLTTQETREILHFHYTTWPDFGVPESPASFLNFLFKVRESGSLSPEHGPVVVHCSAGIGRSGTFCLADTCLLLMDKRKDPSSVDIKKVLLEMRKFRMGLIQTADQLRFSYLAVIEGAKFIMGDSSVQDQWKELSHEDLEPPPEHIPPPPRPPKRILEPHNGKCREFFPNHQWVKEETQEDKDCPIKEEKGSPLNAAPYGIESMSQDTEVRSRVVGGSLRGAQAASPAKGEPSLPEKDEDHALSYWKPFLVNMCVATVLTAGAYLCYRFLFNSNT
Description: Inhibition of human PTPN1 expressed in Escherichia coli Rosetta 2 (DE3) using pNPP as substrate after 45 mins by spectrophotometric method.

One may read the IC50 as the point on the concentration scale where inhibition reaches its midpoint. Low values mean higher potency, high ones lower potency. A word on the inhibition: it is the change of the read-out against control, counted positive when it falls.

As to `COc1ccccc1S(=O)(=O)Nc1ccc(-c2nc3cc(NS(=O)(=O)c4ccccc4OC)ccc3o2)cc1`, the half-inhibitory concentration (IC50) in experiment [1] turned out to be 21 µM; in experiment [2], 19 µM; in experiment [3], 8.7 µM; in experiment [5], 12 µM. This compound gave an inhibition at 200 µM in experiment [4] of 12%.
The corresponding values for `O=S(=O)(Nc1ccc(-c2nc3cc(NS(=O)(=O)c4cccc(Br)c4)ccc3o2)cc1)c1cccc(Br)c1` are 11 µM, 11 µM, 0.79 µM, 14 µM and 17%.
On the same counts, the results for `O=[N+]([O-])c1cccc(S(=O)(=O)Nc2ccc(-c3nc4cc(NS(=O)(=O)c5cccc([N+](=O)[O-])c5)ccc4o3)cc2)c1` are 29 µM, 24 µM, 9.1 µM, 14 µM and 0%.
The corresponding values for `O=S(=O)(Nc1ccc(-c2nc3cc(NS(=O)(=O)c4ccc(Cl)s4)ccc3o2)cc1)c1cccc(C(F)(F)F)c1` are 16 µM, 16 µM, 3 µM, 12 µM and 36%.
Take `O=[N+]([O-])c1ccc(S(=O)(=O)Nc2ccc(-c3nc4cc(NS(=O)(=O)c5ccc([N+](=O)[O-])cc5)ccc4o3)cc2)cc1`: the IC50 in experiment [1] is 28 µM; in experiment [2] it was 18 µM; in experiment [3], 6.2 µM; in experiment [5], 27 µM. In addition, the inhibition at 200 µM in experiment [4] was 0%.
`O=S(=O)(Nc1ccc(-c2nc3cc(NS(=O)(=O)c4ccc(Cl)s4)ccc3o2)cc1)c1ccc(Cl)s1`: the IC50 in experiment [1] is 25 µM; in experiment [2] it was 15 µM; in experiment [3], 2.3 µM; in experiment [5], 11 µM. Moreover, the inhibition at 200 µM in experiment [4] worked out at 41%.
Consider `O=S(=O)(Nc1ccc(-c2nc3cc(NS(=O)(=O)c4ccc(Cl)cc4)ccc3o2)cc1)c1ccc(Cl)cc1`, for which the IC50 is 19 µM in experiment [1], 12 µM in experiment [2], 4.3 µM in experiment [3] and 8.1 µM in experiment [5]. The compound further returned an inhibition at 200 µM in experiment [4] of 0%.
The corresponding values for `COC(=O)c1ccc(S(=O)(=O)Nc2ccc(-c3nc4cc(NS(=O)(=O)c5ccc(C(=O)OC)cc5)ccc4o3)cc2)cc1` are 17 µM, 22 µM, 11 µM, 11 µM and 0%.
On the same counts, the results for `O=S(=O)(Nc1ccc2oc(-c3ccc(NS(=O)(=O)c4ccc(Cl)s4)cc3)nc2c1)c1ccc(Cl)c(C(F)(F)F)c1` are 14 µM, 11 µM, 3.8 µM, 7.6 µM and 0%.
`O=S(=O)(Nc1ccc(-c2nc3cc(NS(=O)(=O)c4ccc(Cl)s4)ccc3o2)cc1)c1ccc(Cl)c(Cl)c1`: the half-inhibitory concentration (IC50) was 12 µM in experiment [1], 9.8 µM in experiment [2], 2.3 µM in experiment [3] and 6.9 µM in experiment [5]. In experiment [4], this compound displayed an inhibition at 200 µM of 0%.
On the same counts, the results for `O=S(=O)(Nc1ccc(-c2nc3cc(NS(=O)(=O)c4ccc(Cl)s4)ccc3o2)cc1)c1ccc2ccccc2c1` are 13 µM, 11 µM, 3.9 µM, 6.9 µM and 0%.
On the same counts, the results for `O=S(=O)(Nc1ccc2oc(-c3ccc(NS(=O)(=O)c4ccc(Cl)s4)cc3)nc2c1)c1cccc(C(F)(F)F)c1` are 20 µM, 16 µM, 7.1 µM, 13 µM and 0%.
On the same counts, the results for `O=S(=O)(Nc1ccc2oc(-c3ccc(NS(=O)(=O)c4ccc(Cl)s4)cc3)nc2c1)c1ccc2ncsc2c1` are 9.3 µM, 11 µM, 3.6 µM, 12 µM and 50%.
Turning to `O=S(=O)(Nc1ccc(-c2nc3cc(NS(=O)(=O)c4ccc(Br)cc4)ccc3o2)cc1)c1ccc(Br)cc1`, the half-inhibitory concentration (IC50) in experiment [1] was 18 µM; in experiment [2] it was 11 µM; in experiment [3], 3.6 µM; in experiment [5], 11 µM. The same compound registered an inhibition at 200 µM in experiment [4] of 0%.
As to `O=c1ccc2cc(S(=O)(=O)Nc3ccc4oc(-c5ccc(NS(=O)(=O)c6ccc(Cl)s6)cc5)nc4c3)ccc2o1`, the IC50 in experiment [1] came to 9.3 µM; in experiment [2] it was 11 µM; in experiment [3] it was 4.1 µM; in experiment [5] it was 13 µM. This compound registered an inhibition at 200 µM in experiment [4] of 18%.
On the same counts, the results for `O=[N+]([O-])c1cc(S(=O)(=O)Nc2ccc3oc(-c4ccc(NS(=O)(=O)c5ccc(Cl)s5)cc4)nc3c2)ccc1Cl` are 8.9 µM, 8.4 µM, 4.6 µM, 9.4 µM and 1%.
The corresponding values for `O=S(=O)(Nc1ccc2oc(-c3ccc(NS(=O)(=O)c4ccc(Cl)s4)cc3)nc2c1)c1ccc(Cl)c(Cl)c1` are 13 µM, 11 µM, 3.3 µM, 7.6 µM and 0%.
With `COc1ccc(Cl)cc1S(=O)(=O)Nc1ccc(-c2nc3cc(NS(=O)(=O)c4ccc(Cl)s4)ccc3o2)cc1`, the IC50 in experiment [1] turned out to be 16 µM; in experiment [2] it was 11 µM; in experiment [3], 3.4 µM; in experiment [5] it was 6.4 µM. For the same compound, 200 µM produced 33% inhibition in experiment [4].
As for `COc1ccc(Cl)cc1S(=O)(=O)Nc1ccc2oc(-c3ccc(NS(=O)(=O)c4ccc(Cl)s4)cc3)nc2c1`, the IC50 was 9.2 µM in experiment [1], 11 µM in experiment [2], 6.4 µM in experiment [3] and 10 µM in experiment [5]. This compound had an inhibition at 200 µM in experiment [4] of 39%.
The corresponding values for `O=S(=O)(Nc1ccc(-c2nc3cc(NS(=O)(=O)c4ccccc4C(F)(F)F)ccc3o2)cc1)c1ccccc1C(F)(F)F` are 22 µM, 15 µM, 8.1 µM, 14 µM and 35%.
On the same counts, the results for `COC(=O)c1ccccc1S(=O)(=O)Nc1ccc(-c2nc3cc(NS(=O)(=O)c4ccccc4C(=O)OC)ccc3o2)cc1` are 14 µM, 21 µM, 11 µM, 10 µM and 0%.
Regarding `O=S(=O)(Nc1ccc2oc(-c3ccc(NS(=O)(=O)c4ccc(Cl)s4)cc3)nc2c1)c1ccc(F)c(C(F)(F)F)c1`, the IC50 in experiment [1] was 20 µM; in experiment [2] it was 14 µM; in experiment [3] it was 5.7 µM; in experiment [5] it was 11 µM. In experiment [4], this compound returned an inhibition at 200 µM of 0%.
On the same counts, the results for `O=S(=O)(Nc1ccc(-c2nc3cc(NS(=O)(=O)c4ccc(Cl)s4)ccc3o2)cc1)c1cccs1` are 9.5 µM, 9.3 µM, 3.4 µM, 4.9 µM and 0%.
